pKi: −log10 of the molar value.
What was measured:
[1] = biological target: T1, 5-hydroxytryptamine receptor 1A (Homo sapiens, UniProt P08908); assay: Displacement of [3H]-8-OH-DPAT from human 5HT1A receptor expressed in HEK293 cells incubated for 1 hr by liquid scintillation counter method; format: cell-based; details: for pKi: read-out: Ki; for Ki: hek293
T1 sequence (P08908 whole entry): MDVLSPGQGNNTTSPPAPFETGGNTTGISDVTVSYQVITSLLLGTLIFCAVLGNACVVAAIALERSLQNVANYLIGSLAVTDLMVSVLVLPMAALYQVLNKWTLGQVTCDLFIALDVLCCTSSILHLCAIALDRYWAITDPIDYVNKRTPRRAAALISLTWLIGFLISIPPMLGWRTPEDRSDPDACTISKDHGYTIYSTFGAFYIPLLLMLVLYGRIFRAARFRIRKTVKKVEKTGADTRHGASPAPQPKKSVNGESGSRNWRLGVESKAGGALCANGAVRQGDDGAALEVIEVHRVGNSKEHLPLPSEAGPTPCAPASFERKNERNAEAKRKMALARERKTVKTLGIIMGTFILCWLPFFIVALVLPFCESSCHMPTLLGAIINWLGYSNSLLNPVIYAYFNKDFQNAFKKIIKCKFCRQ
How it was run: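 HEK293 cells stably expressing human 5-HT1AR; membranes in 50 mM Tris–HCl, 0.1 mM EDTA, 4 mM MgCl2, 10 μM pargyline, 0.1% ascorbate; incubated 1 h at room temperature, then filtered. Nonspecific binding defined with 10 μM 5-HT.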

[2] = Solubility of compound in water; format: physicochemical; details: buffer
[3] = biological target: 5-hydroxytryptamine receptor 2A (Homo sapiens, UniProt P28223); assay: Displacement of [3H]ketanserin from human 5HT2A receptor expressed in CHOK1 cells incubated for 1 hr by liquid scintillation counter method; format: cell-based; details: for pKi: read-out: Ki
Sequence of 5-hydroxytryptamine receptor 2A (P28223 whole entry): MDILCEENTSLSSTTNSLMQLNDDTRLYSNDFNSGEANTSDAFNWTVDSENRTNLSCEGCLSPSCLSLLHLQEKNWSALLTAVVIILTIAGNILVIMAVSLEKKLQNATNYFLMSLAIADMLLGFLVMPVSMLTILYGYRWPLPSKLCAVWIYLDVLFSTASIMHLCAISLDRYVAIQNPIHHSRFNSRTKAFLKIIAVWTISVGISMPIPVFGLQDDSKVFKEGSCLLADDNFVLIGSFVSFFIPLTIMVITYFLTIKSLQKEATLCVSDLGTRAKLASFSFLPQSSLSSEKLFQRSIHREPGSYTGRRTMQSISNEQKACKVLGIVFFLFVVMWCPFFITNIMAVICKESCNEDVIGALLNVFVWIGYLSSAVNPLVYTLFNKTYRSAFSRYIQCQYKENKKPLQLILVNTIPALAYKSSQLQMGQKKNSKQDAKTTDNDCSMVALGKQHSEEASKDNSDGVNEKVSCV

Row | SMILES | pKi [1] | solubility [2] | pKi [3] | Ki [1] | Ki [3]
1 | CC(=O)Nc1ncc(-c2cn(S(=O)(=O)c3ccccc3)c3ccccc23)[nH]1 | < 5.00 | Insoluble | – | – | –
2 | COc1ccc2c(c1)c(-c1[nH]c3cccc[n+]3c1C)cn2S(=O)(=O)c1ccccc1.[Br-] | – | Soluble | < 5.00 | – | –
3 | CCc1nc(NC(C)=O)[nH]c1-c1cn(S(=O)(=O)c2ccccc2)c2ccccc12 | – | Insoluble | < 5.00 | – | –
4 | CCC(=O)Nc1nc(C)c(-c2ccc3ccn(S(=O)(=O)c4ccccc4)c3c2)[nH]1 | – | Insoluble | 5.13 | – | –
5 | COc1ccc2c(c1)c(-c1[nH]c(NCc3ccccc3)nc1C)cn2S(=O)(=O)c1ccccc1 | – | Insoluble | – | Not Active | –
6 | COc1ccc2c(c1)c(-c1[nH]c(NC(C)=O)nc1C)cn2S(=O)(=O)c1ccccc1 | < 5.00 | Insoluble | < 5.00 | – | –
7 | COc1ccc2c(c1)c(-c1[nH]c(N)nc1C)cn2S(=O)(=O)c1ccccc1.Cl | < 5.00 | Soluble | 6.17 | – | –
8 | Cl.Nc1ncc(-c2cccc3c2ccn3S(=O)(=O)c2ccccc2)[nH]1 | – | Soluble | 5.64 | – | –
9 | Cc1sc(N)nc1-c1cn(S(=O)(=O)c2cccc3ccccc23)c2ccccc12 | – | Insoluble | – | Not Active | Not Active
10 | COc1ccc2c(c1)c(-c1nc(N)sc1C)cn2S(=O)(=O)c1ccc2ccccc2c1 | – | Insoluble | – | – | –
11 | COc1ccc2c(c1)c(-c1[nH]c(NC(C)=O)nc1C)cn2S(=O)(=O)c1cccc2ccccc12 | – | Insoluble | < 5.00 | – | –
12 | CCC(=O)Nc1nc(C)c(-c2cn(S(=O)(=O)c3cccc4ccccc34)c3ccc(OC)cc23)[nH]1 | – | Insoluble | – | – | –
13 | CCC(=O)Nc1nc(C)c(-c2cn(S(=O)(=O)c3ccc4ccccc4c3)c3ccc(OC)cc23)[nH]1 | – | Insoluble | < 5.00 | – | –
14 | CC(=O)Nc1nc(C)c(-c2cn(S(=O)(=O)c3cccc4ccccc34)c3ccccc23)[nH]1 | – | Insoluble | – | – | –
15 | CCc1nc(NC(C)=O)[nH]c1-c1cn(S(=O)(=O)c2ccccc2)c2ccc(OC)cc12 | < 5.00 | Insoluble | < 5.00 | – | –
16 | COc1ccc2c(c1)c(-c1cnc(NC(C)=O)[nH]1)cn2S(=O)(=O)c1cccc(F)c1 | – | Insoluble | < 5.00 | – | –
17 | COc1ccc2c(c1)c(-c1[nH]c(N)nc1C)cn2S(=O)(=O)c1cccc2ccccc12 | < 5.00 | – | 5.78 | – | –
18 | CCC(=O)Nc1nc(C)c(-c2cn(S(=O)(=O)c3cccc4ccccc34)c3ccccc23)[nH]1 | – | Insoluble | < 5.00 | – | –
19 | COc1ccc2c(c1)c(-c1cnc(N)[nH]1)cn2S(=O)(=O)c1cccc(F)c1.Cl | – | Soluble | – | – | –
20 | CCC(=O)Nc1nc(CC)c(-c2cn(S(=O)(=O)c3ccccc3)c3ccc(OC)cc23)[nH]1 | – | Insoluble | – | – | –
21 | COc1ccc2c(c1)c(-c1nc(N)sc1C)cn2S(=O)(=O)c1ccccc1 | – | Insoluble | 5.61 | – | –
22 | COc1ccc2c(c1)c(-c1nc(N)sc1C)cn2S(=O)(=O)c1cccc2ccccc12 | – | Insoluble | – | – | –
23 | COc1ccc2c(c1)c(-c1[nH]c(N)nc1C)cn2S(=O)(=O)c1ccc2ccccc2c1.Cl | – | Soluble | 5.98 | – | –
24 | CCc1nc(N)[nH]c1-c1cn(S(=O)(=O)c2ccccc2)c2ccccc12.Cl | – | Soluble | 6.97 | – | –
25 | COc1ccc2c(c1)c(-c1cnc(NC(C)=O)[nH]1)cn2S(=O)(=O)c1ccccc1 | < 5.00 | Insoluble | – | – | –
26 | CC(=O)Nc1nc(C)c(-c2c(C)n(S(=O)(=O)c3ccccc3)c3ccccc23)[nH]1 | < 5.00 | Insoluble | – | – | –
27 | COc1ccc2c(c1)c(-c1[nH]c(NC(C)=O)nc1C)cn2S(=O)(=O)c1ccc2ccccc2c1 | – | Insoluble | < 5.00 | – | –
28 | Cc1sc(N)nc1-c1cn(S(=O)(=O)c2ccccc2)c2ccccc12 | – | Insoluble | – | Not Active | –
